Results published in ChEMBL document CHEMBL4513216, “Probing the Open Global Health Chemical Diversity Library for Multistage-Active Starting Points for Next-Generation Antimalarials” (ACS Infect Dis, 2020).

Assay: Toxicity liver stage against HepG2, at 10uM
Type: cell-based
Design: test concentration 10 uM, cell line HepG2-A16-CD81EGFP
Conditions: human, HepG2-A16-CD81EGFP cells; read-out: INHIBITION
Outline: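 Uninfected HepG2-A16-CD81EGFP cells, 3 × 10^3 per well, 1536-well, plated on prespotted compound at 10 μM final, parasite-free screening media added to match infected plates; puromycin 10 μM positive, DMSO 0.5% negative; run in parallel with 48 h PbLuc assay at 37 °C, 5% CO2; viability by CellTiter-Glo luminescence, normalized to controls.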

Work on `Cc1ccc(NC(=O)Cn2ccc3c(=O)n(C)ccc32)cc1F` yielded a cytotoxicity at 10 µM of -2.74%.
Work on `O=C(O)CCNC(=O)N1CCc2c([nH]c3ccc(Cl)cc23)C1` yielded a cytotoxicity at 10 µM of 11.9%.
Compound `O=c1nc(SCc2cccnc2)c2c(n1CCO)CCCC2` has a cytotoxicity at 10 µM of 8.97%.
Compound `COc1nn(C)cc1C(=O)N1CCC(c2ccccc2)C1` (stereo not given) has a cytotoxicity at 10 µM of -2.18%.
Work on `COC(C)(CNS(=O)(=O)c1cccnc1)c1ccccc1F` (stereo not given) yielded a cytotoxicity at 10 µM of -0.403%.
Compound `CCS(=O)(=O)N1Cc2c(Cn3cccc3)nn(C(C)C)c2C1` has a cytotoxicity at 10 µM of 13.6%.
In the case of `CCOCC1CC2(CCN(C(=O)C3CCSCC3)CC2)CO1` (stereo not given), the cytotoxicity at 10 µM is reported as 2.5%.
Work on `OCCN1CCOC2(CCCN(c3ncccn3)C2)C1` (stereo not given) yielded a cytotoxicity at 10 µM of 9.55%.
`COCC(=O)N1C[C@@H]2COC[C@]2(COC)C1` showed a cytotoxicity at 10 µM of 5.44%.
Work on `CCOC[C@H]1CC[C@H]2[C@H](CCN2S(=O)(=O)Cc2ccccc2)O1` yielded a cytotoxicity at 10 µM of 8.61%.
`CC(C)CCN1N=C(C(=O)N2CCCCCC2)S(=O)(=O)c2ccccc21` showed a cytotoxicity at 10 µM of 11.8%.
`O=C(c1ccc(Cl)cc1-n1cnnn1)N1CCC2(CC1)OCCO2` showed a cytotoxicity at 10 µM of 3.51%.
Work on `CCOc1cccc(CNc2ccccc2C(F)(F)F)c1O` yielded a cytotoxicity at 10 µM of -4.17%.
Work on `COc1ccccc1OCC(=O)NCC(O)(c1ccccc1)C1CC1` (stereo not given) yielded a cytotoxicity at 10 µM of -16.1%.
Compound `CC(C)(C)C(=O)NCCn1ccc(-c2ccncc2)n1` has a cytotoxicity at 10 µM of -26.7%.
With `Cc1noc(C2CCC3(CCN(C(=O)c4c(C)noc4C)CC3)O2)n1` (stereo not given) the cytotoxicity at 10 µM was -10.6%.
`O=C1CCCN1Cc1ncn2c1CN(C(=O)c1cccc(F)c1)CCC2` gave a cytotoxicity at 10 µM of -12.1%.
`Cc1nn(Cc2ccc(C(=O)NCCCN3CCOCC3)o2)c(C)c1Cl` showed a cytotoxicity at 10 µM of -5.47%.
`CCCn1c(N2CCCC(C)C2)nc2c(C)nn(C)c2c1=O` (stereo not given) showed a cytotoxicity at 10 µM of 13.4%.
Compound `COc1c(C)cnc(CNCC(C)C)c1C` has a cytotoxicity at 10 µM of -0.135%.
`CCOCCCNC(=O)c1cn(CC)nc1C` gave a cytotoxicity at 10 µM of 5.37%.
Work on `Cc1noc(C)c1CC(=O)N[C@@H]1CC[C@@H](Oc2ccccc2)[C@@H]1O` yielded a cytotoxicity at 10 µM of 2.04%.
For `Cc1ccccc1CC(=O)NCc1cnc(CC2CCN(C)CC2)cn1`, the cytotoxicity at 10 µM was -1.25%.
In the case of `OCc1cc(C2CCCN2c2ncccn2)n[nH]1` (stereo not given), the cytotoxicity at 10 µM is reported as 8.32%.
`CNC(=O)C1(Cc2cc(C(C)C)no2)CCN(Cc2ccccn2)C1` (stereo not given) showed a cytotoxicity at 10 µM of 6.24%.
Compound `CC(C(=O)N1CCCC1)n1nc(-c2cccs2)cc(N)c1=O` (stereo not given) has a cytotoxicity at 10 µM of 6.66%.
`Cc1nn(C(C)C)cc1S(=O)(=O)N(C)Cc1nonc1C` gave a cytotoxicity at 10 µM of 11.6%.
`CC(C)c1nnc(CCC(=O)N2CCOC(c3cnccn3)C2)o1` (stereo not given) gave a cytotoxicity at 10 µM of -2.01%.
Compound `O=S(=O)(c1ccccc1)N1C[C@@H]2CCCCN(Cc3cccs3)[C@@H]2C1` has a cytotoxicity at 10 µM of 1.56%.
For `Cc1ccc(S(=O)(=O)N2CCCC(c3n[nH]cc3C(=O)N(C)C)C2)cc1` (stereo not given), the cytotoxicity at 10 µM was 6.91%.
Compound `CC(C)Nc1ncc(-c2ccncc2)c([C@@H]2CCCO2)n1` has a cytotoxicity at 10 µM of 10.8%.
Compound `O=C(CCS(=O)(=O)C1CCCC1)N1CCC(O)(C(F)(F)F)C1` (stereo not given) has a cytotoxicity at 10 µM of 18.9%.
`O=C(CNC(=O)Nc1c(F)cccc1Oc1ccccc1)NC1CC1` showed a cytotoxicity at 10 µM of 6.45%.
`CC(=O)N1CCC(C(=O)NCCc2c[nH]c3cc(C)ccc23)CC1` showed a cytotoxicity at 10 µM of 18.1%.
Work on `Cc1ncc2c(n1)CN(Cc1nc(-c3ccco3)oc1C)CC2` yielded a cytotoxicity at 10 µM of 2.2%.
`OCCC1(NCc2ccc(-n3cccn3)cc2)CCOCC1` gave a cytotoxicity at 10 µM of -146%.
`O=C(NCC1CCOC1)c1cc(-c2ccc(Cl)cc2)n[nH]1` (stereo not given) showed a cytotoxicity at 10 µM of -14%.
Compound `COC(=O)C(CNC(=O)Nc1cn[nH]c1)Cc1cccc(C)c1` (stereo not given) has a cytotoxicity at 10 µM of 1.37%.
`Cc1ccc(N(CCC#N)C(=O)CCc2cccnc2)cc1C` gave a cytotoxicity at 10 µM of -7.68%.
Compound `CN(CCC#N)C(=O)Cn1cnc2c(Br)cccc2c1=O` has a cytotoxicity at 10 µM of -1.6%.
For `Cc1noc(CCCNC(=O)CNC(=O)c2cc3ccccc3[nH]2)n1`, the cytotoxicity at 10 µM was 4.81%.
In the case of `c1cc(CCN2CCC(c3n[nH]c(C4CC4)n3)CC2)ccn1`, the cytotoxicity at 10 µM is reported as 3.39%.
Work on `COCCC(C)NC(=O)Nc1ccc(N2CCOC2=O)c(OC)c1` (stereo not given) yielded a cytotoxicity at 10 µM of 6.48%.
Compound `COc1ncccc1NC(=O)NCC1CC1` has a cytotoxicity at 10 µM of -2.45%.
Compound `COc1cccc(NC(=O)Cc2c(C)nc3c(c2C)c(=O)[nH]n3C)c1` has a cytotoxicity at 10 µM of 5.05%.
With `CCS(=O)(=O)c1ccc(N2CCC(N)CC2)cc1` the cytotoxicity at 10 µM was -6.44%.
Work on `Cc1nnc(C(C)NCC2(c3ccc(Cl)cc3)CCOCC2)o1` (stereo not given) yielded a cytotoxicity at 10 µM of -1.47%.
Work on `Cc1cc(CC(=O)NC(C)c2ccc(OCC3CC3)c(F)c2)n[nH]1` (stereo not given) yielded a cytotoxicity at 10 µM of 4.75%.
Compound `Cn1cc(CC2CCN(C(=O)NCc3csc(C4CC4)n3)C2)cn1` (stereo not given) has a cytotoxicity at 10 µM of 5.22%.
`CCOC(=O)C(C)Nc1cccc(COCc2ccco2)c1` (stereo not given) gave a cytotoxicity at 10 µM of 2.1%.
Work on `COC(=O)NCCCC(=O)NCC1(c2cccc(Cl)c2)CC1` yielded a cytotoxicity at 10 µM of 1.42%.
`CC(NCc1cnc(C2CCC2)s1)c1ccccc1-n1cccn1` (stereo not given) showed a cytotoxicity at 10 µM of 0.33%.
`CCC(SC)C(=O)N1CCC(n2cccn2)CC1` (stereo not given) gave a cytotoxicity at 10 µM of -45.8%.
`CN(C)C(=O)CN1CCN(C(=O)C2CSc3ccccc3O2)CC1` (stereo not given) showed a cytotoxicity at 10 µM of 1.84%.
In the case of `O=C(Nc1cc2c(cc1Br)OCCO2)NC1CCS(=O)(=O)C1` (stereo not given), the cytotoxicity at 10 µM is reported as -9.82%.
